In ChEMBL document CHEMBL4342528, “Discovery of a First-in-Class Protein Arginine Methyltransferase 6 (PRMT6) Covalent Inhibitor” (J Med Chem, 2020):
Calls of active or inactive are those of the source. The rule behind the calls is not given here.

Assays:
[1] = target: Histone-lysine N-methyltransferase EZH2 (Homo sapiens) (UniProt Q15910); assay: Inhibition of PRC2 (unknown origin) assessed as reduction in incorporation of [3H]-labeled methyl group into biotinylated substrate using [3H-SAM] at 10 uM incubated for 1 hr by scintillation proximity assay
Summary of the method: (§1)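 Panel of 33 methyltransferases (22 PKMTs, 3 DNMTs, 8 PRMTs), each tested at 10 and 50 μM compound. Activity was read as ³H-methyl transfer from ³H-SAM in a radiometric assay done as previously described.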

[2] = target: T1, Protein arginine N-methyltransferase 6 (Homo sapiens, UniProt Q96LA8); assay: Inhibition of human PRMT6 assessed as Kinact/Ki ratio pre-incubated for 1 to 30 mins using [3H]SAM as donor and [3H]methylated biotin-labeled peptide as substrate by scintillation proximity assay
[3] = target: T2, Protein arginine N-methyltransferase 3 (Homo sapiens, UniProt O60678); assay: Inhibition of PRMT3 (unknown origin) assessed as reduction in incorporation of [3H]-labeled methyl group into biotinylated substrate using [3H-SAM] at 10 uM incubated for 1 hr by scintillation proximity assay; summary of the method: as §1
Target sequence in this assay (O60678 2-531 limits assumed): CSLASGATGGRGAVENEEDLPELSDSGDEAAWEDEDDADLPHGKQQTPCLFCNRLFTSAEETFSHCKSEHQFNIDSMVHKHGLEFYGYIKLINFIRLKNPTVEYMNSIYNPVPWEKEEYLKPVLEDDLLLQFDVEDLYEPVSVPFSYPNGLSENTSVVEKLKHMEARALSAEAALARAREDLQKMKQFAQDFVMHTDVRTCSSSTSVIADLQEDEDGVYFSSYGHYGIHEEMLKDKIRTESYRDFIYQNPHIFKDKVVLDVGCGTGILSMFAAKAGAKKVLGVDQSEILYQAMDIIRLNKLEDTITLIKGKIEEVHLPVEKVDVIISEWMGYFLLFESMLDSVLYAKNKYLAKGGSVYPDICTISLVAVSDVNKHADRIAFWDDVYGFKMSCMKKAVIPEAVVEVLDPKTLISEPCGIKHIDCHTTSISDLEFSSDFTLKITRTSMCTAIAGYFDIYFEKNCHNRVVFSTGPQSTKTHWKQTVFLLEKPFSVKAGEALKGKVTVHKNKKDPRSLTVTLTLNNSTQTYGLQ

[4] = target: DNMT3B-DNMT3L complex (Homo sapiens) (UniProt Q9UBC3+Q9UJW3); assay: Inhibition of DNMT3B/3L (unknown origin) at 10 uM using un-biotinylated Poly(2'-deoxyinosinic-2'-deoxycytidylic acid) substrate using [3H-SAM] incubated for 1 hr by scintillation proximity assay; assay type: protein-complex assay; summary of the method: as §1
[5] = target: Histone-lysine N-methyltransferase SETD7 (Homo sapiens) (UniProt Q8WTS6); assay: Inhibition of SETD7 (unknown origin) assessed as reduction in incorporation of [3H]-labeled methyl group into biotinylated substrate using [3H-SAM] at 10 uM incubated for 1 hr by scintillation proximity assay; summary of the method: as §1
[6] = target: Histone-lysine N-methyltransferase EHMT2 (Homo sapiens) (UniProt Q96KQ7); assay: Inhibition of G9a (unknown origin) assessed as reduction in incorporation of [3H]-labeled methyl group into biotinylated substrate using [3H-SAM] at 10 uM incubated for 1 hr by scintillation proximity assay; summary of the method: as §1
[7] = target: Protein arginine N-methyltransferase 8 (Homo sapiens, UniProt Q9NR22); assay: Covalent binding affinity to human PRMT8 assessed as covalent adduct. formation at 300 uM pre-incubated for 1 hr by mass spectrometry
Summary of the method: (§2)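 PRMT protein at 15 μM was incubated 1 h at room temperature with a 20-fold molar excess of inhibitor (300 μM). The reaction was quenched with 0.1% aqueous TFA, separated by HPLC (5–95% acetonitrile in water) and analysed by ESI time-of-flight LC/MS for protein–ligand adduct mass.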

Homo sapiens [8] = organism: Homo sapiens; assay: Inhibition of DNMT3A/3L (unknown origin) at 50 uM using un-biotinylated Poly(2'-deoxyinosinic-2'-deoxycytidylic acid) substrate using [3H-SAM] at 50 uM incubated for 1 hr by scintillation proximity assay relative to control; summary of the method: as §1
[9] = target: T3, Protein arginine N-methyltransferase 1 (Homo sapiens, UniProt Q99873); assay: Inhibition of PRMT1 in human MCF7 cells assessed as reduction in H4R3me2a levels incubated for 2 days by fluorescence based assay; assay type: cell-based
Summary of the method: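 MCF7 cells with endogenous PRMT1 were treated with compound for 2 days, with MS023 (1 μM) as positive control. The H4R3me2a fluorescence signal was normalized to H4 and fitted nonlinearly to give IC50.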

[10] = target: T1, Protein arginine N-methyltransferase 6; assay: Inhibition of PRMT6 (unknown origin) assessed as reduction in incorporation of [3H]-labeled methyl group into biotinylated substrate using [3H-SAM] at 10 uM incubated for 1 hr by scintillation proximity assay; summary of the method: as §1
[11] = target: T2, Protein arginine N-methyltransferase 3; assay: Inhibition of human PRMT3 using [3H]SAM as donor and [3H]methylated biotin-labeled peptide as substrate by scintillation proximity assay
Summary of the method: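 Compound titrated into the reaction; 1 h enzyme–compound preincubation stated for PRMT6. Methylated peptide captured on streptavidin/scintillant-coated plates and counted (cpm). IC50 from concentration–response, triplicate, mean ± SD.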
Target sequence in this assay (O60678 whole entry): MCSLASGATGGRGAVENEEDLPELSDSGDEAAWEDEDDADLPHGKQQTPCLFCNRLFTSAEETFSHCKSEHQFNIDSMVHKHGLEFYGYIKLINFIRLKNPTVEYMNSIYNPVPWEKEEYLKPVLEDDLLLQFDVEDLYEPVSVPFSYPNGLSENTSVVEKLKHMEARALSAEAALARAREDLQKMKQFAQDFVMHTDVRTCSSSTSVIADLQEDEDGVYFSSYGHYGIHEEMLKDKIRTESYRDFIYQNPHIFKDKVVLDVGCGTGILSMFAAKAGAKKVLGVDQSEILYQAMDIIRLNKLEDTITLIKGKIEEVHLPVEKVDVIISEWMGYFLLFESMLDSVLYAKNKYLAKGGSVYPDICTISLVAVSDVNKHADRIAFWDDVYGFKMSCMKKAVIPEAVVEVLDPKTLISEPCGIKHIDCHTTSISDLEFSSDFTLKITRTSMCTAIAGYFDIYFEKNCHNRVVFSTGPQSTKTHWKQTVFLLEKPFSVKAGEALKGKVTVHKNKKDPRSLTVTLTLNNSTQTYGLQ

[12] = target: Histone-lysine N-methyltransferase SUV39H2 (Homo sapiens) (UniProt Q9H5I1); assay: Inhibition of SUV39H2 (unknown origin) assessed as reduction in incorporation of [3H]-labeled methyl group into biotinylated substrate using [3H-SAM] at 10 uM incubated for 1 hr by scintillation proximity assay
Homo sapiens [13] = organism: Homo sapiens; assay: Selectivity index, ratio of IC50 for human PRMT8 to IC50 for human PRMT6
Summary of the method: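 Radiometric SPA: ³H-methyl transfer from ³H-SAM to biotin-labeled peptide, captured on streptavidin/scintillant-coated plate, counts per minute read; substrate and cofactor each at their Km for the enzyme; compound titrated; IC50 from triplicate determinations, mean ± SD.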

Homo sapiens [14] = organism: Homo sapiens; assay: Inhibition of DNMT3A/3L (unknown origin) at 10 uM using un-biotinylated Poly(2'-deoxyinosinic-2'-deoxycytidylic acid) substrate using [3H-SAM] incubated for 1 hr by scintillation proximity assay; summary of the method: as §1
[15] = target: T1, Protein arginine N-methyltransferase 6; assay: Inhibition of PRMT6 (unknown origin) assessed as reduction in incorporation of [3H]-labeled methyl group into biotinylated substrate using [3H-SAM] at 50 uM incubated for 1 hr by scintillation proximity assay relative to control; summary of the method: as §1
[16] = target: T3, Protein arginine N-methyltransferase 1; assay: Covalent binding affinity to human PRMT1 assessed as covalent adduct. formation at 300 uM pre-incubated for 1 hr by mass spectrometry; summary of the method: as §2
Target sequence in this assay (Q99873 whole entry, looked up): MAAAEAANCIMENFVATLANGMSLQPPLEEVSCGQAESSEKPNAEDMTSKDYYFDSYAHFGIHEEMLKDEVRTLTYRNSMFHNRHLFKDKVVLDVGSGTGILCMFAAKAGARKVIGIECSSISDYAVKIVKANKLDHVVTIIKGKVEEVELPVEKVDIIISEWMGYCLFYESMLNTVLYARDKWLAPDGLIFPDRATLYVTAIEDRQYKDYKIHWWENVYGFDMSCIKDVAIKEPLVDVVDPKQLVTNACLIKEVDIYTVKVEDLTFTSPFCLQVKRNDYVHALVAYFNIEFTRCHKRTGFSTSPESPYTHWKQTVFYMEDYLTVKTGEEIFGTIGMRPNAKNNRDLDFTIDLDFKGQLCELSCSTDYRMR

[17] = target: Protein arginine N-methyltransferase 7 (Homo sapiens) (UniProt Q9NVM4); assay: Inhibition of PRMT7 (unknown origin) assessed as reduction in incorporation of [3H]-labeled methyl group into biotinylated substrate using [3H-SAM] at 10 uM incubated for 1 hr by scintillation proximity assay; summary of the method: as §1
[18] = target: DNA (cytosine-5)-methyltransferase 1 (Homo sapiens) (UniProt P26358); assay: Inhibition of DNMT1 (unknown origin) at 10 uM using double-stranded DNA substrate using [3H-SAM] incubated for 1 hr by scintillation proximity assay; summary of the method: as §1
[19] = target: Histone-lysine N-methyltransferase, H3 lysine-36 specific (Homo sapiens) (UniProt Q96L73); assay: Inhibition of NSD1 (unknown origin) at 10 uM using [3H-SAM] and nucleosome as substrate incubated for 1 hr by scintillation proximity assay; summary of the method: as §1

T1 sequence (Q96LA8 whole entry, looked up): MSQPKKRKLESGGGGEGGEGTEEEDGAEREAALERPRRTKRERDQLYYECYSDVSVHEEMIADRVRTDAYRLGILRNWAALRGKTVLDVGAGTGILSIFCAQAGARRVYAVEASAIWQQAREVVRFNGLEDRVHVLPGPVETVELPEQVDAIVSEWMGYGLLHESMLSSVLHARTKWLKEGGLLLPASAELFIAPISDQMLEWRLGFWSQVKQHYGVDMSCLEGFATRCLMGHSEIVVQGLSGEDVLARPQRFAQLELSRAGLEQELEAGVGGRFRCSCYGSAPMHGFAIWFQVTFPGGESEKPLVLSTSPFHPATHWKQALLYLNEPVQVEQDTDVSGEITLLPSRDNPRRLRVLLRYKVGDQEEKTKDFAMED
Sequence of Histone-lysine N-methyltransferase SETD7 (Homo sapiens) (Q8WTS6 whole entry): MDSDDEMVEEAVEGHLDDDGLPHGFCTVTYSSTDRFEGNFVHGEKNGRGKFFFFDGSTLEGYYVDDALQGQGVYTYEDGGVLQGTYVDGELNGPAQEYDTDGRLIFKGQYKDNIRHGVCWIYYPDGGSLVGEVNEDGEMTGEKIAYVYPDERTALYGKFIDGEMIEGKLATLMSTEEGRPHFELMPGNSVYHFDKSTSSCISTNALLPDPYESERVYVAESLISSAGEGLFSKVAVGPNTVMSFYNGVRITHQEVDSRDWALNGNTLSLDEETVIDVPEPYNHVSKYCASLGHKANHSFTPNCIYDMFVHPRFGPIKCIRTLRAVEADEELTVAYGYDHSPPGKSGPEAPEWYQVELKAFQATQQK
Sequence of Protein arginine N-methyltransferase 8 (Q9NR22 2-394 limits assumed): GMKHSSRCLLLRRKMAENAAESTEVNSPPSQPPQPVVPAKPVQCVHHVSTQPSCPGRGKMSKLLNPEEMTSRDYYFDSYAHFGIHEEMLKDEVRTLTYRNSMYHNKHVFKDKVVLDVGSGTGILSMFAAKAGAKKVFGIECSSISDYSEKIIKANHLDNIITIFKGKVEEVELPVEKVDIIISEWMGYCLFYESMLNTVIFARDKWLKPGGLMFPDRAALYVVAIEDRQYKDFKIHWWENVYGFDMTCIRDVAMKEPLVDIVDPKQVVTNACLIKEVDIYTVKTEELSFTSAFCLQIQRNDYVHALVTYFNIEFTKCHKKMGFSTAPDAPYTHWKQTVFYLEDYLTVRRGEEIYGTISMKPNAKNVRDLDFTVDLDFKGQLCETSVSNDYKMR
Sequence of Histone-lysine N-methyltransferase EHMT2 (Homo sapiens) (Q96KQ7 whole entry): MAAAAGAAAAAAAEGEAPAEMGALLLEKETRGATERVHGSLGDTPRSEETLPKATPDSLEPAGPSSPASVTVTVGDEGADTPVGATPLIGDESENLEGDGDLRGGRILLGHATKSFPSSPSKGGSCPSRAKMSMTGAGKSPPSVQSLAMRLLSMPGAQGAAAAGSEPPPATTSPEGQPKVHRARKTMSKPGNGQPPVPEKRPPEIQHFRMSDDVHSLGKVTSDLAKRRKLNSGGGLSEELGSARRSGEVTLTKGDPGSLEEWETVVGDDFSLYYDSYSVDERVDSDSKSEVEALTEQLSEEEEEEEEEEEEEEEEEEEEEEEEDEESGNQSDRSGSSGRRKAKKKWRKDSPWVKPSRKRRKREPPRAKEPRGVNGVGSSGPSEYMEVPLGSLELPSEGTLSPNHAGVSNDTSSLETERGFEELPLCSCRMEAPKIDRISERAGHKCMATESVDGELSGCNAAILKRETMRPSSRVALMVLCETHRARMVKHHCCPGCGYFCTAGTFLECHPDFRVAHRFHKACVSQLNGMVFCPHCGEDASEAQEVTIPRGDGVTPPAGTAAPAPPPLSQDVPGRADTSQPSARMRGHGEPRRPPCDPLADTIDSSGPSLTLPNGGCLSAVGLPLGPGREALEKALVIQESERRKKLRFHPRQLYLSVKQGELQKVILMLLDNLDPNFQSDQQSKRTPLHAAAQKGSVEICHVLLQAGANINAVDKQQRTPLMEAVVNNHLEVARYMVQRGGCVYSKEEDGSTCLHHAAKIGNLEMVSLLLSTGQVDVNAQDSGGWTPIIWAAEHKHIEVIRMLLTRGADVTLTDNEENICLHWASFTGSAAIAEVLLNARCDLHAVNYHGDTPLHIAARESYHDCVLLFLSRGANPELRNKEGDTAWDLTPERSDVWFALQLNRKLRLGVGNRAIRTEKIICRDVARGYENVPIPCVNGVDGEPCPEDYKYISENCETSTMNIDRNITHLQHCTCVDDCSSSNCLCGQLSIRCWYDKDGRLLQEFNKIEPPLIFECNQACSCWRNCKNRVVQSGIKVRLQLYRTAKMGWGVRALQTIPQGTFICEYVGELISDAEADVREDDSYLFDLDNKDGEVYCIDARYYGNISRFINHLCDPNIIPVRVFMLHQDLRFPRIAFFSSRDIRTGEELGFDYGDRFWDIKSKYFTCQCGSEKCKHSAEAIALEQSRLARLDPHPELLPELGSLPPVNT
Sequence of Histone-lysine N-methyltransferase SUV39H2 (Homo sapiens) (Q9H5I1 whole entry): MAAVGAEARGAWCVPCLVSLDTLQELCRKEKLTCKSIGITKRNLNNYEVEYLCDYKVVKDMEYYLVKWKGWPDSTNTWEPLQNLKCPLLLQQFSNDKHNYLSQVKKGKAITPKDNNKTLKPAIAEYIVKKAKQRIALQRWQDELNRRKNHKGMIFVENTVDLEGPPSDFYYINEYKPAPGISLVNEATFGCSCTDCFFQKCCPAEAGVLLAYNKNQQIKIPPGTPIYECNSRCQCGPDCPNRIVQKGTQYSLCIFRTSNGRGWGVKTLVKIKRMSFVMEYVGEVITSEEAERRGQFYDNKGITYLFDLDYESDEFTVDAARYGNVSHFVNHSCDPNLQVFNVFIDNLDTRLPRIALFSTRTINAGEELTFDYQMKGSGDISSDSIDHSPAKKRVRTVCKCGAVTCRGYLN
Sequence of Histone-lysine N-methyltransferase EZH2 (Homo sapiens) (Q15910 whole entry, looked up): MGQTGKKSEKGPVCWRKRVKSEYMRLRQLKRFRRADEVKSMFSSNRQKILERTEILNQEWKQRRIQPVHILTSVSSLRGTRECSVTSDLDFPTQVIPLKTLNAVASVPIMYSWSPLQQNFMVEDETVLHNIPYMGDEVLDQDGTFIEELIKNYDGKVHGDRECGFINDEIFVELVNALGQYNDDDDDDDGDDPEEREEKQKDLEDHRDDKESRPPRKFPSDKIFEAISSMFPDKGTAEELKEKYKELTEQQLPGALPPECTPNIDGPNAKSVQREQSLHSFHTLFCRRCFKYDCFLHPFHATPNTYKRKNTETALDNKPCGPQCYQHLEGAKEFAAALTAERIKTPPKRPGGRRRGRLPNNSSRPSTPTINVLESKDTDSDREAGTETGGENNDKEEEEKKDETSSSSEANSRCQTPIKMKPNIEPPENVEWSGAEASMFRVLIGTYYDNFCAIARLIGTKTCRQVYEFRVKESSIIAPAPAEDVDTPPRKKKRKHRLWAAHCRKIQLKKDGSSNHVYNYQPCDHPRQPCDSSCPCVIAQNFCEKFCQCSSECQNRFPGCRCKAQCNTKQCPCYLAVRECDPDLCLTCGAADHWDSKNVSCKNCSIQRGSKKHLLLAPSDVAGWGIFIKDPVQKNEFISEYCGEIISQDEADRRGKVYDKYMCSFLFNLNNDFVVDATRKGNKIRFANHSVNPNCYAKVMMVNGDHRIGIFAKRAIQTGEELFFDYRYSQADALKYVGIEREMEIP

With C=CC(=O)Nc1cccc(-c2c[nH]cc2CN(C)CCN)c1 the inhibition [1] was “inactive”, the Ratio [2] was 8.3 ×10⁴ /M/s and the inhibition [3] was over 90%. The inhibition [4] was “inactive”, the inhibition [5] was “inactive” and the inhibition [6] was “inactive”. For the same compound, the Activity [7] was “inactive”, the inhibition (Homo sapiens [8]) was over 50% and the IC50 [9] was 5.6 µM. The inhibition [9] was “Dose-dependent effect”, the inhibition [10] was over 90% and the IC50 [11] was 3 µM. The inhibition [12] was “inactive”, the Ratio IC50 (Homo sapiens [13]) was 6 and the inhibition (Homo sapiens [14]) was “inactive”. The inhibition [15] was over 50%, the Activity [16] was “inactive” and the inhibition [17] was “inactive”. For the same compound, the inhibition [18] was “inactive” and the inhibition [19] was “inactive”.
